From ChEMBL document CHEMBL4732208, “Discovery of novel N-alkylcytidines as promising antimicrobial agents” (Eur J Med Chem, 2021)
In brackets after ≈: the same amount, converted by molar mass. Activity calls are given as the source filed them. The rule behind the calls is not given here.

Assays:
[1] = tested on: Leuconostoc mesenteroides; assay: Antibacterial activity against Leuconostoc mesenteroides VKPM B-4177; format: functional
Procedure, shortened: (§1)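 Strains grown in modified Gause's nutrient medium N 2, inoculum 10⁶ cells/ml. Test compound dissolved in 50% aqueous methanol, added at ten volume percent of the medium. Growth controls: medium without additions, medium with solvent mixture, and clinical antibiotics (amikacin, ciprofloxacin, isoniazid, rifampicin, oxacillin, vancomycin).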

Bacillus subtilis = assay: Antibacterial activity against Bacillus subtilis ATCC 6633; format: functional; procedure, shortened: as §1
[2] = tested on: Mycolicibacterium smegmatis; assay: Antibacterial activity against Mycobacterium smegmatis mc2155; format: functional
Procedure, shortened: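 Strains were grown in modified Gause's nutrient medium N 2 at 10⁶ cells/ml. The compound was dissolved in 50% aqueous methanol and added at 10 volume percent of the medium. Controls were untreated cultures, medium with the solvent mixture, and clinical antibiotics.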

[3] = tested on: Mycolicibacterium smegmatis; assay: Antibacterial activity against Mycobacterium smegmatis VKPM Ac-1339; format: functional; procedure, shortened: as §1
Staphylococcus aureus [4] = assay: Antibacterial activity against Staphylococcus aureus FDA 209 P; format: functional; procedure, shortened: as §1
Staphylococcus aureus [5] = assay: Antibacterial activity against Staphylococcus aureus INA 00761; format: functional; procedure, shortened: as §1
Micrococcus luteus = assay: Antibacterial activity against Micrococcus luteus NCTC 8340; format: functional; procedure, shortened: as §1
[6] = Cytotoxicity against human A549 cells by MTT assay; format: cell-based
Procedure, shortened: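 Adherent A549 cells passaged in DMEM with 10% fetal calf serum and 2 mM glutamine, at 37 °C, 5% CO2, 90% humidity. MTT test. CC50 is the concentration that inhibits culture growth by 50%.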

[7] = Acute toxicity in ip dosed mouse administered for 5 days and observed for 4 weeks; format: organism-based; settings: in vivo
[8] = Subchronic toxicity in ip dosed mouse administered for 5 days and observed for 4 weeks; format: organism-based; settings: in vivo
[9] = Subchronic toxicity in ip dosed mouse assessed as delayed effect administered for 5 days and observed for 4 weeks; format: organism-based; settings: in vivo
Aspergillus versicolor [10] = assay: Antifungal activity against Aspergillus versicolor SRX7729174 STG-25G assessed as reduction in fungal growth at 3 mM measured upto 48 days by drop dilution assay relative to control; format: functional; settings: time day <=48
Procedure, shortened: (§2)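 Incubated up to 48 days at 26 °C. Colony diameters read every 3 days (days 6–48). Growth inhibition = (Dc−Dt)/Dc × 100 versus control. Inoculum 5 × 10⁵ CFU. Triplicate, repeated at least twice.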

[11] = Antifungal activity against Aspergillus-creber SRX7729180 STG-57 assessed as reduction in fungal growth at 3 mM measured upto 48 days by drop dilution assay relative to control; format: functional; settings: time day <=48; procedure, shortened: as §2
Aspergillus versicolor [12] = assay: Antifungal activity against Aspergillus versicolor SRX7729182 STG-25G assessed as reduction in fungal growth at 3 mM measured upto 48 days by drop dilution assay relative to control; format: functional; settings: time day <=48; procedure, shortened: as §2
Aspergillus [13] = assay: Antifungal activity against Aspergillus SRX7729186 STG-93W assessed as reduction in fungal growth at 3 mM measured upto 48 days by drop dilution assay relative to control; format: functional; settings: time day <=48; procedure, shortened: as §2
[14] = Antifungal activity against Aspergillus-amoenus SRX7729194 STG-106 assessed as reduction in fungal growth at 3 mM measured upto 48 days by drop dilution assay relative to control; format: functional; settings: time day <=48; procedure, shortened: as §2
[15] = Antifungal activity against Cladosporium-halotolerans SRX7729178 STG-52B assessed as reduction in fungal growth at 3 mM measured upto 48 days by drop dilution assay relative to control; format: functional; settings: time day <=48; procedure, shortened: as §2
[16] = Antifungal activity against Cladosporium-parahalotolerans SRX7729188 STG-93B assessed as reduction in fungal growth at 3 mM measured upto 48 days by drop dilution assay relative to control; format: functional; settings: time day <=48; procedure, shortened: as §2
[17] = Antifungal activity against Ulocladium chartarum SRX7729176 STG-36 assessed as reduction in fungal growth at 3 mM measured upto 48 days by drop dilution assay relative to control; format: functional; settings: Alternaria chartarum, time day <=48; procedure, shortened: as §2
[18] = tested on: Simplicillium lamellicola; assay: Antifungal activity against Simplicillium lamellicola SRX772919 STG-96 assessed as reduction in fungal growth at 3 mM measured upto 48 days by drop dilution assay relative to control; format: functional; settings: time day <=48; procedure, shortened: as §2
[19] = Antifungal activity against Microascus-paisii SRX7729192 STG-103 assessed as reduction in fungal growth at 3 mM measured upto 48 days by drop dilution assay relative to control; format: functional; settings: time day <=48; procedure, shortened: as §2
Aspergillus versicolor [20] = assay: Antifungal activity against Aspergillus versicolor SRX7729174 STG-25G assessed as reduction in fungal growth at 0.1 to 3.5 mM measured for 24 days by drop dilution assay relative to control; format: functional; settings: dose 0.1-3.5 mM, time 24.0 day
Procedure, shortened: (§3)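 Drop-dilution method. Suspension plated on CDA with or without compound (screening range 0.1–3.5 mM); 5-fluorocytosine positive control. Incubated at 26 °C. Inhibition % = (Dc−Dt)/Dc × 100 from colony diameters; triplicate, repeated at least twice.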

Aspergillus creber = assay: Antifungal activity against Aspergillus-creber SRX7729180 STG-57 assessed as reduction in fungal growth at 0.1 to 3.5 mM measured for 24 days by drop dilution assay relative to control; format: functional; settings: dose 0.1-3.5 mM, time 24.0 day; procedure, shortened: as §3
Aspergillus versicolor [21] = assay: Antifungal activity against Aspergillus versicolor SRX7729182 STG-25G assessed as reduction in fungal growth at 0.1 to 3.5 mM measured for 24 days by drop dilution assay relative to control; format: functional; settings: dose 0.1-3.5 mM, time 24.0 day; procedure, shortened: as §3
Aspergillus [22] = assay: Antifungal activity against Aspergillus SRX7729186 STG-93W assessed as reduction in fungal growth at 0.1 to 3.5 mM measured for 24 days by drop dilution assay relative to control; format: functional; settings: dose 0.1-3.5 mM, time 24.0 day; procedure, shortened: as §3
Aspergillus amoenus = assay: Antifungal activity against Aspergillus-amoenus SRX7729194 STG-106 assessed as reduction in fungal growth at 0.1 to 3.5 mM measured for 24 days by drop dilution assay relative to control; format: functional; settings: dose 0.1-3.5 mM, time 24.0 day; procedure, shortened: as §3
[23] = tested on: Cladosporium halotolerans; assay: Antifungal activity against Cladosporium-halotolerans SRX7729178 STG-52B assessed as reduction in fungal growth at 0.1 to 3.5 mM measured for 24 days by drop dilution assay relative to control; format: functional; settings: dose 0.1-3.5 mM, time 24.0 day; procedure, shortened: as §3
[24] = tested on: Cladosporium parahalotolerans; assay: Antifungal activity against Cladosporium-parahalotolerans SRX7729188 STG-93B assessed as reduction in fungal growth at 0.1 to 3.5 mM measured for 24 days by drop dilution assay relative to control; format: functional; settings: dose 0.1-3.5 mM, time 24.0 day; procedure, shortened: as §3
Alternaria chartarum = assay: Antifungal activity against Ulocladium chartarum SRX7729176 STG-36 assessed as reduction in fungal growth at 0.1 to 3.5 mM measured for 24 days by drop dilution assay relative to control; format: functional; settings: dose 0.1-3.5 mM, time 24.0 day; procedure, shortened: as §3
[25] = tested on: Simplicillium lamellicola; assay: Antifungal activity against Simplicilium-lamellicola SRX772919 STG-96 assessed as reduction in fungal growth at 0.1 to 3.5 mM measured for 24 days by drop dilution assay relative to control; format: functional; settings: dose 0.1-3.5 mM, time 24.0 day; procedure, shortened: as §3
Microascus paisii = assay: Antifungal activity against Microascus-paisii SRX7729192 STG-103 assessed as reduction in fungal growth at 0.1 to 3.5 mM measured for 24 days by drop dilution assay relative to control; format: functional; settings: dose 0.1-3.5 mM, time 24.0 day; procedure, shortened: as §3

SMILES: CCCCCCCCCCCCNc1nc(=O)n([C@H]2C[C@H](O)[C@@H](CO)O2)cc1C
- MIC [1]: 24 µM (≈ 9.83 µg/mL)
- MIC (Bacillus subtilis): 24 µM (≈ 9.83 µg/mL)
- MIC [2]: 24 µM (≈ 9.83 µg/mL)
- MIC [3]: 24 µM (≈ 9.83 µg/mL)
- MIC (Staphylococcus aureus [4]): 48 µM (≈ 19.7 µg/mL)
- MIC (Staphylococcus aureus [5]): 48 µM (≈ 19.7 µg/mL)
- MIC (Micrococcus luteus): 24 µM (≈ 9.83 µg/mL)
- CC50 [6]: 158 µM
- LD50 at 672 h [7]: 270 mg/kg
- LD50 at 672 h [8]: 215 mg/kg
- LD50 at 672 h [9]: 200 mg/kg
- inhibition at 3000 µM (Aspergillus versicolor [10]): 100%
- inhibition at 3000 µM [11]: 100%
- inhibition at 3000 µM (Aspergillus versicolor [12]): 100%
- inhibition at 3000 µM (Aspergillus [13]): 100%
- inhibition at 3000 µM [14]: 100%
- inhibition at 3000 µM [15]: 100%
- inhibition at 3000 µM [16]: 100%
- inhibition at 3000 µM [17]: 100%
- inhibition at 3000 µM [18]: 100%
- inhibition at 3000 µM [19]: 100%
- inhibition (Aspergillus versicolor [20]): Active
- inhibition (Aspergillus creber): Active
- inhibition (Aspergillus versicolor [21]): Active
- inhibition (Aspergillus [22]): Active
- inhibition (Aspergillus amoenus): Active
- inhibition [23]: Active
- inhibition [24]: Active
- inhibition (Alternaria chartarum): Active
- inhibition [25]: Active
- inhibition (Microascus paisii): Active
